Data taken from ChEMBL document CHEMBL2016492, “Design and synthesis of carbamate and thiocarbamate derivatives and their inhibitory activities of NO production in LPS activated macrophages” (Bioorg Med Chem Lett, 2012).
Active and inactive are the calls of the source. No cut-off for these calls is given here.

How the values were obtained:
RAW264.7 [1] = experiment: Inhibition of LPS-induced NO production in mouse RAW264.7 cells at 20 uM after 20 hrs by Griess method; type: functional; conditions: RAW264.7, 20 h
Method in brief: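 Same nitrite read-out in RAW 264.7 cells: 1% FBS medium, LPS 1 μg/mL with compound at 20 μM for 20 h. Griess reagent, 570 nm, nitrite standard curve. Percent inhibition relative to LPS-only control, n = 3.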

RAW264.7 [2] = experiment: Inhibition of LPS-induced iNOS mRNA expression in mouse RAW264.7 cells at 5 uM after 6 hrs by RT-PCR analysis; type: functional, cell-based
Method in brief: (§1)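 RAW 264.7 cells at 8 × 10⁵ per 60 mm dish stimulated 6 h with LPS (1 μg/mL) plus compound at 5 or 20 μM. Total RNA extracted; iNOS mRNA measured by RT-PCR with β-actin as internal control. PCR run 25 cycles (94 °C 30 s, 55 °C 30 s, 72 °C 30 s); products run on 2% agarose gel. Representative of three independent experiments.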

[3] = target: Transcription factor p65 (Mus musculus) (UniProt Q04207); experiment: Inhibition of NF-kB p65 nuclear translocation in LPS-stimulated mouse RAW264.7 cells at 20 uM treated 30 mins before LPS challenge measured after 15 mins by Western blot analysis
[4] = target: Transcription factor p65 (Mus musculus) (UniProt Q04207); experiment: Inhibition of NF-kB p65 nuclear translocation in LPS-stimulated mouse RAW264.7 cells at 5 uM treated 30 mins before LPS challenge measured after 15 mins by Western blot analysis
RAW264.7 [5] = experiment: Inhibition of LPS-induced iNOS mRNA expression in mouse RAW264.7 cells at 20 uM after 6 hrs by RT-PCR analysis; type: functional, cell-based; method in brief: as §1
RAW264.7 [6] = experiment: Inhibition of LPS-induced iNOS protein expression in mouse RAW264.7 cells at 20 uM after 20 hrs by Western blot analysis; type: functional, cell-based
Method in brief: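 RAW 264.7 cells at 8 × 10⁵ per 60 mm dish treated 20 h with LPS (1 μg/mL) and compound (5, 20 μM). Cells washed and lysed; 20 μg lysate protein run on 8% SDS-PAGE, transferred to PVDF. Probed with anti-iNOS and anti-β-actin (internal control); ECL detection. Representative of three independent experiments.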

RAW264.7 [7] = experiment: Inhibition of LPS-induced NO production in mouse RAW264.7 cells after 20 hrs by Griess method; type: functional, cell-based; conditions: RAW264.7, 20 h
Method in brief: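 RAW 264.7 cells in 10% FBS-DMEM plated at 1 × 10⁵ cells/mL for 24 h, then switched to 1% FBS medium. Incubated 20 h with LPS (1 μg/mL) ± compounds. Nitrite in supernatant measured with Griess reagent, 10 min at room temperature, absorbance 570 nm, sodium nitrite standard curve. IC50 taken from dose–response curve; mean ± SD of three experiments.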

RAW264.7 [8] = experiment: Inhibition of LPS-induced NO production in mouse RAW264.7 cells at 100 uM after 20 hrs by Griess method; type: functional; conditions: RAW264.7, 20 h

Sequence of Transcription factor p65 (Mus musculus) (Q04207 whole entry): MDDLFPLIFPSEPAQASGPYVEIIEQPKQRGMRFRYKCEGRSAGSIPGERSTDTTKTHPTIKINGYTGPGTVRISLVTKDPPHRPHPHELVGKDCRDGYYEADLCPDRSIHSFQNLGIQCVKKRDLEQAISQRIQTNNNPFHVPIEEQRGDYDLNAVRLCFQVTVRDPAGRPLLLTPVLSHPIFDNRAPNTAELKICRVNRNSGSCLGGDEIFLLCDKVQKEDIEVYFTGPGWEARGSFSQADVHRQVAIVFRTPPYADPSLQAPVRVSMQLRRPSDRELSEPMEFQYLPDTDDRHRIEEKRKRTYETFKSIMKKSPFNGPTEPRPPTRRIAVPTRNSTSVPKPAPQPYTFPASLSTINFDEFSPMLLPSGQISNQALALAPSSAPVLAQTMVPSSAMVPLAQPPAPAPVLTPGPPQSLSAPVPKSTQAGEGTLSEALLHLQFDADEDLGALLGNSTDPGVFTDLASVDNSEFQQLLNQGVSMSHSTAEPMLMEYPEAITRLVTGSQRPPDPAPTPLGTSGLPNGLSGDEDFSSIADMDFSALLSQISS

## CSC(=O)Nc1ccc(OCCn2c3ccccc3c3ccccc32)cc1
RAW264.7 [1]
  inhibition at 20 µM: 44%

## CCOC(=O)CNC(=S)Oc1ccc(OCCn2c3ccccc3c3ccccc32)cc1
RAW264.7 [2]
  inhibition: Active
[3]
  inhibition: Active
RAW264.7 [1]
  inhibition at 20 µM: 73%
[4]
  inhibition: Active
RAW264.7 [5]
  inhibition: Active
RAW264.7 [6]
  inhibition: Active
RAW264.7 [7]
  IC50: 6.5 µM

## N=C(N)NN [PIMAGEDINE]
RAW264.7 [8]
  inhibition at 100 µM: 74%

## COC(=O)CNC(=O)Oc1ccc(OCCn2c3ccccc3c3ccccc32)cc1
RAW264.7 [1]
  inhibition at 20 µM: 33%

## O=C(Nc1ccc(OCCn2c3ccccc3c3ccccc32)cc1)Oc1ccc([N+](=O)[O-])cc1
RAW264.7 [1]
  inhibition at 20 µM: 22%

## COC(=S)Nc1ccc(OCCn2c3ccccc3c3ccccc32)cc1
[3]
  inhibition: Active
RAW264.7 [1]
  inhibition at 20 µM: 60%
[4]
  inhibition: Active
RAW264.7 [5]
  inhibition: Active
RAW264.7 [6]
  inhibition: Active
RAW264.7 [7]
  IC50: 12 µM

## CCOC(=O)CNC(=O)Oc1ccc(OCCn2c3ccccc3c3ccccc32)cc1
RAW264.7 [1]
  inhibition at 20 µM: 35%

## CCNC(=O)Oc1ccc(OCCn2c3ccccc3c3ccccc32)cc1
RAW264.7 [1]
  inhibition at 20 µM: 10%

## CC(C)OC(=S)Nc1ccc(OCCn2c3ccccc3c3ccccc32)cc1
RAW264.7 [1]
  inhibition at 20 µM: 20%

## CCSC(=O)Nc1ccc(OCCn2c3ccccc3c3ccccc32)cc1
RAW264.7 [1]
  inhibition at 20 µM: 26%

## CCNC(=S)Oc1ccc(OCCn2c3ccccc3c3ccccc32)cc1
RAW264.7 [1]
  inhibition at 20 µM: 10%

## S=C(Nc1ccc(OCCn2c3ccccc3c3ccccc32)cc1)OCc1ccccc1
RAW264.7 [1]
  inhibition at 20 µM: 18%
